Read-outs that look alike come from different tables or passages of the source.
Tests used:
[1] = tested on: PANFR0172_T3; test: Patient-derived pancreatic organoid viability, PANFR0172_T3; type: cell-based, human; details: read-out: PANFR0172_T3 3D organoid culture IC50
How it was run: (§1)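 Patient-derived PDAC organoids were dissociated to single cells and plated at 1000 viable cells/well in complete organoid medium with 10% Matrigel, in ultra-low-attachment 384-well plates. After 24 h, compound was added by digital dispenser, then 7 days incubation. Read-out was CellTiter-Glo 3D luminescence after 1 h shaking at room temperature, normalized to DMSO wells for each culture.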

[2] = tested on: PANFR0172_T2; test: Patient-derived pancreatic organoid viability, PANFR0172_T2; type: cell-based, human; details: read-out: PANFR0172_T2 3D organoid culture IC50
How it was run: as §1

[3] = tested on: PATU-8988T cells; test: Cell viability, ultra-low adherent 3D-spheroid culture, PATU-8988T; type: cell-based, human; details: 120 h, read-out: PATU-8988T cells 3D spheroid culture IC50
How it was run: (§2)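 PATU-8902 or PATU-8988T cells were plated at 100 cells/well and left overnight to adhere (2D plates) or to form spheroids (ultra-low-attachment 3D spheroid plates). Compound was pin-transferred, then 120 h incubation. Viability by CellTiter-Glo luminescence after 15 min at room temperature, normalized to DMSO-treated wells for each cell line.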

[4] = tested on: PANFR0172_T4; test: Patient-derived pancreatic organoid viability, PANFR0172_T4; type: cell-based, human; details: read-out: PANFR0172_T4 3D organoid culture IC50
How it was run: as §1

[5] = tested on: PATU-8988T cells; test: Cell viability, 2D-adherent monolayer culture, PATU-8988T; type: cell-based, human; details: 120 h, read-out: PATU-8988T cells 2D monolayer culture IC50
How it was run: (§3)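 PATU-8988T and PATU-8902 cells were plated at 100 cells/well in 50 μL media, either adherent (2D) or in ultra-low attachment spheroid plates (3D), overnight. Test compound was pin-transferred and cells were incubated 120 h. Viability was read by CellTiter-Glo luminescence after 15 min at room temperature. Data were normalized to DMSO-treated wells per cell line and fitted.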

[6] = tested on: DCLK1 protein levels; test: DCLK1 protein levels by immunoblot in PDAC cells; type: cell-based, human; details: after 48 h, PATU-8988T and PATU-8902 cells
[7] = tested on: PATU-8902 cells; test: Cell viability, ultra-low adherent 3D-spheroid culture, PATU-8902; type: cell-based, human; details: read-out: PATU-8902 cells 3D spheroid culture IC50
How it was run: as §3

[8] = tested on: PATU-8902 cells; test: Cell viability, 2D-adherent monolayer culture, PATU-8902; type: cell-based, human; details: read-out: PATU-8902 cells 2D monolayer culture IC50
How it was run: as §2

[9] = tested on: PANFR0029_T2; test: Patient-derived pancreatic organoid viability, PANFR0029_T2; type: cell-based, human; details: read-out: PANFR0029_T2 3D organoid culture IC50
How it was run: as §1

[10] = tested on: FKBP12^F36V-KRAS^G12V; test: KRAS G12V degradation by immunoblot in FKBP12F36V-KRASG12V; type: cell-based, human; details: KRAS^−/− cells
[11] = target: LRRK2 (Homo sapiens, UniProt Q5S007); test: LRRK2 ADAPTA kinase assay; type: biochemical; details: LRRK2 kinase assay IC50, ADAPTA; Table 1
[12] = target: T1, DCLK1 (Homo sapiens, UniProt O15075); test: 33P-ATP DCLK1 kinase assay; type: biochemical; details: DCLK1 kinase assay IC50, 33P-ATP; ATP 50 μM (Km)
T1 sequence (O15075 1-740): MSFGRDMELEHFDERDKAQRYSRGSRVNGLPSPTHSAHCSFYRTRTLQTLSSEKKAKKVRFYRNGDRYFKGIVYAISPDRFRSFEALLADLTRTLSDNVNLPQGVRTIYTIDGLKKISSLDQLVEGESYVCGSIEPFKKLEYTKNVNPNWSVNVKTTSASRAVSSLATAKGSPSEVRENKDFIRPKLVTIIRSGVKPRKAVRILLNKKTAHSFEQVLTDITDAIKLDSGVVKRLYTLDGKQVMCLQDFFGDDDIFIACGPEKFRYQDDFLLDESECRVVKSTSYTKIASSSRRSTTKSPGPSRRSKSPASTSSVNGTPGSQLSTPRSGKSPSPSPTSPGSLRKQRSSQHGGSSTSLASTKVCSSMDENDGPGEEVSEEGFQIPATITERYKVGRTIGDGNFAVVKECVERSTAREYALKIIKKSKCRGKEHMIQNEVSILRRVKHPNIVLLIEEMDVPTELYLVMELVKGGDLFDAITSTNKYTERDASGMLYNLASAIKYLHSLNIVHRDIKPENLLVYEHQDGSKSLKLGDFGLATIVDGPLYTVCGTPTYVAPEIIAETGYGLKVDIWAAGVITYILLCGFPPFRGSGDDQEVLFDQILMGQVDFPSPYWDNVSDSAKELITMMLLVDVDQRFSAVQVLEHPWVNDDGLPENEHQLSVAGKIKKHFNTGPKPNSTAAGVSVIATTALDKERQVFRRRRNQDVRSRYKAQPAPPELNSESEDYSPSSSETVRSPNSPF

[13] = target: T2, DCLK2 (Homo sapiens, UniProt Q8N568); test: DCLK2 KINOMEscan binding assay
T2 sequence (Q8N568 1-766): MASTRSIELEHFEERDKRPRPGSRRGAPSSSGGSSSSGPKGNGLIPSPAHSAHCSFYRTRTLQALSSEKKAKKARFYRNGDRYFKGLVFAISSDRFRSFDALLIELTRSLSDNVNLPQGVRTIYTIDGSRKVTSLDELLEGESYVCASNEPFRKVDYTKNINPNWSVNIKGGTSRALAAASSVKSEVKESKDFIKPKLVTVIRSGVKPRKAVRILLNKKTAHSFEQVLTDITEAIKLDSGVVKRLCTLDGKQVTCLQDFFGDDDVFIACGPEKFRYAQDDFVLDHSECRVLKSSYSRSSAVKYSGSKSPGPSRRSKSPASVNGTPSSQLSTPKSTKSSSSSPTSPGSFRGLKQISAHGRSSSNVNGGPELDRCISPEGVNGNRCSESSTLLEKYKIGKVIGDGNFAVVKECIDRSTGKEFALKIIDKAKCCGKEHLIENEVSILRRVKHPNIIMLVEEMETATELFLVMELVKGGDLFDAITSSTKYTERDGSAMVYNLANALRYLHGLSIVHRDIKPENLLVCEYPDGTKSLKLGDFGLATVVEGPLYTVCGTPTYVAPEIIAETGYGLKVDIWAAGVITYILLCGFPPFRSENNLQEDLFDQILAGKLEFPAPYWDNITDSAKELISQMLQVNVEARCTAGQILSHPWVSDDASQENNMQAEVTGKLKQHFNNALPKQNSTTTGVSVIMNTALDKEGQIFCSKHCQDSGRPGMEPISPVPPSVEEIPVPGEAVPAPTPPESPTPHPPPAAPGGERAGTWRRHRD
How it was run: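 KINOMEscan competition binding run by a contract lab. Test compound in 12-point dose response, top concentration 10 μM. Values are the mean of n = 2 biologically independent samples.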

[14] = target: T3, DCLK1-Nluc in HCT116 cells (Homo sapiens, UniProt O15075); test: DCLK1 NanoBRET target engagement assay in HCT116 cells; type: cell-based
T3 sequence (O15075 1-729 isoform O15075-2): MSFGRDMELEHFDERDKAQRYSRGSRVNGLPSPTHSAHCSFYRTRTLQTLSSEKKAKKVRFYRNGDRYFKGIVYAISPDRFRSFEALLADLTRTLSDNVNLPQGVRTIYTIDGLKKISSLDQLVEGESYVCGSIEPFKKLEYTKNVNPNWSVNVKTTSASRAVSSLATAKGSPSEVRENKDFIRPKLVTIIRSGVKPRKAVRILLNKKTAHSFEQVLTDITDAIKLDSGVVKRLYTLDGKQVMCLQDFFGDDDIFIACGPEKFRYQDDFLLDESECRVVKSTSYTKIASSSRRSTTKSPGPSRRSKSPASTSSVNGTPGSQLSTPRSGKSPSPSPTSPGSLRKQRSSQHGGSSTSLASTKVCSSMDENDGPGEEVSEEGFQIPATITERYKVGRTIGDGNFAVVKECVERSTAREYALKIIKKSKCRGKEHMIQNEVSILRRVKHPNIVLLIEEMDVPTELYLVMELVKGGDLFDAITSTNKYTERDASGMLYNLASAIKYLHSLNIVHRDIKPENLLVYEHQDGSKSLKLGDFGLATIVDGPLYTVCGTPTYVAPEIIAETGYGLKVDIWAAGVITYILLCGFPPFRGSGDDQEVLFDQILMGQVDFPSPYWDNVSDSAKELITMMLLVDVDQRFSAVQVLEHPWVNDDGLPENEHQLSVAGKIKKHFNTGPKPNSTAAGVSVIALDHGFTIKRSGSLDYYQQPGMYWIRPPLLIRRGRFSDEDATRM

[15] = viability, 7 d, P.R. = partial response

Sequence of LRRK2 (Q5S007 whole entry): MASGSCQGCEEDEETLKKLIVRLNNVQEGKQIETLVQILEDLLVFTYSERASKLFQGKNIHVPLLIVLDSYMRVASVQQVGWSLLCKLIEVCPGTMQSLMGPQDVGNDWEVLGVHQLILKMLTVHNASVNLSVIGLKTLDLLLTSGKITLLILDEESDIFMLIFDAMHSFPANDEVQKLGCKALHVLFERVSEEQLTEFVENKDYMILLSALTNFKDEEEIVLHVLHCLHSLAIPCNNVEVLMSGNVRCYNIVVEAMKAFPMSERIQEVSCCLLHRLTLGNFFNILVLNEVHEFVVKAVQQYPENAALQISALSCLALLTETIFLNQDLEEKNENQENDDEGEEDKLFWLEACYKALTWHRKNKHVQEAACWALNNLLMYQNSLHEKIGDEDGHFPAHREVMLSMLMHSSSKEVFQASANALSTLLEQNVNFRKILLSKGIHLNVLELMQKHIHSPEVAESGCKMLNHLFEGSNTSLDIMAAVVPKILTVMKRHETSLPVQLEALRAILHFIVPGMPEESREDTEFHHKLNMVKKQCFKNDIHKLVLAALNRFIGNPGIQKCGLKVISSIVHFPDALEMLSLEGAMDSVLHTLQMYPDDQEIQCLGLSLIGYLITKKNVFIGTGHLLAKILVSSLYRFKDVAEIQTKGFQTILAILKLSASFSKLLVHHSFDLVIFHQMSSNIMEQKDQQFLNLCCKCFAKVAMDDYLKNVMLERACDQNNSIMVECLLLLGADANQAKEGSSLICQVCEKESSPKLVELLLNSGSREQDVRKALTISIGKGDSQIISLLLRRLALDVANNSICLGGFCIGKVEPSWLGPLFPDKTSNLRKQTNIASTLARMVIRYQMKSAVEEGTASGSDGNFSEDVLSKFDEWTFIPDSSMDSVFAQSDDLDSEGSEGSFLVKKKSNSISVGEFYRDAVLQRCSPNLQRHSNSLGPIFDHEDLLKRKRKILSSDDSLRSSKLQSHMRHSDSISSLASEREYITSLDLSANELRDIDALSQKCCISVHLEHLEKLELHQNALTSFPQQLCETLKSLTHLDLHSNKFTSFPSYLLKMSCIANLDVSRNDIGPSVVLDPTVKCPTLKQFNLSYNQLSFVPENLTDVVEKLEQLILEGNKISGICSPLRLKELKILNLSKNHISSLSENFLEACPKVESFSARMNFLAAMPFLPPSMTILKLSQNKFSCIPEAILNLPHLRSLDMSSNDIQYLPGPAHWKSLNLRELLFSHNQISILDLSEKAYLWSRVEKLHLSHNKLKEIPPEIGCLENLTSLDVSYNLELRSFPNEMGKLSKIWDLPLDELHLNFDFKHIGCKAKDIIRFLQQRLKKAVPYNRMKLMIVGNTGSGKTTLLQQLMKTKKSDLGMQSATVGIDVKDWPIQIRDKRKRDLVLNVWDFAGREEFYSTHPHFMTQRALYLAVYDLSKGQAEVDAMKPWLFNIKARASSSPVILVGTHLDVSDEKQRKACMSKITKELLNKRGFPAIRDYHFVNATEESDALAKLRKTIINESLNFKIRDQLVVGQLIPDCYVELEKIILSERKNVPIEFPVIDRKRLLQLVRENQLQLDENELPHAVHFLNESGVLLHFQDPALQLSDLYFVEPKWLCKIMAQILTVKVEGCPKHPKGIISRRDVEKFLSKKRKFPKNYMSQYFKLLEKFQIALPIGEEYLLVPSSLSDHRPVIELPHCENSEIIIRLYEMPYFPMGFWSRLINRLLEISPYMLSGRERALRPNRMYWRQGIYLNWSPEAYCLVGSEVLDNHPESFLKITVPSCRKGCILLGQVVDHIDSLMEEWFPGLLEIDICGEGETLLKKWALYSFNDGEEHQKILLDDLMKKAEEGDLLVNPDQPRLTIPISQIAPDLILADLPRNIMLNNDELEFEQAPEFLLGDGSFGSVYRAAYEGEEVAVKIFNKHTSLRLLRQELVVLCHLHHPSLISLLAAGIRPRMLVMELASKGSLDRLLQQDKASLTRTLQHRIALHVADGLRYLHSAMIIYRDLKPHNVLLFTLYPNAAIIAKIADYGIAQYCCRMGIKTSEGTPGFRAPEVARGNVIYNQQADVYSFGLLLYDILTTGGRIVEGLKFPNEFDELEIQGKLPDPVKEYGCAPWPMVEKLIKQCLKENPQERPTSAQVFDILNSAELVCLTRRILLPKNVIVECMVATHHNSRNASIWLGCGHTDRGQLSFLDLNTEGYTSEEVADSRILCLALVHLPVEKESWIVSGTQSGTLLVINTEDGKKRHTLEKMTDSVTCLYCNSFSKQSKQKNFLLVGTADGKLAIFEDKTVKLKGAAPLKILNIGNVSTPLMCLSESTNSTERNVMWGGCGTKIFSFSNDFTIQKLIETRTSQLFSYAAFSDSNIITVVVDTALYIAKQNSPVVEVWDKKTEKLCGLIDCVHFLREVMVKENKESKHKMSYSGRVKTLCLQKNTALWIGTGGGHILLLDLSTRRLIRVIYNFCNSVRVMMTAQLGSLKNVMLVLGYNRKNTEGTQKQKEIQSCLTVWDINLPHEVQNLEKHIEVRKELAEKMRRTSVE

## CC(=O)Nc1cccc(-n2c(=O)n(C3CC3)c(=O)c3c(Nc4ccc(I)cc4F)n(C)c(=O)c(C)c32)c1 [Trametinib]
[1]; Homo sapiens, 168 h
  IC50: 1180 nM
[2]; Homo sapiens, 168 h
  IC50: 791 nM
[3]; Homo sapiens, PaTu 8988t
  IC50: 1 nM
[4]; Homo sapiens, 168 h
  IC50: > 20000 nM
[5]; Homo sapiens, PaTu 8988t
  IC50: 60 nM
[6]
  effect on DCLK1 protein levels: diminished DCLK1 protein levels
[7]; Homo sapiens, PaTu 8902, 120 h
  IC50: < 0.63 nM
[8]; Homo sapiens, PaTu 8902, 120 h
  IC50: 4.89 nM
[9]; Homo sapiens, 168 h
  IC50: 185 nM

## Cc1sc2c(c1C)C(c1ccc(Cl)cc1)=N[C@@H](CC(=O)OC(C)(C)C)c1nnc(C)n1-2 [JQ1]
[1]; [15]
  IC50: > 1000 nM
[2]; [15]
  IC50: > 1000 nM
[3]; cell viability
  IC50: 111 nM
[4]; [15]
  IC50: > 1000 nM
[5]; cell viability, P.R. = partial response
  IC50: 67.4 nM
[7]; cell viability, 120 h, P.R. = partial response
  IC50: > 1000 nM
[8]; cell viability, 120 h
  IC50: 1810 nM
[9]; viability, 7 d, DCLK1-negative organoids
  IC50: 363 nM

## CC[C@H](C(=O)N1CCCC[C@H]1C(=O)O[C@H](CCc1ccc(OC)c(OC)c1)c1ccccc1OCC(=O)NCCCCCCOc1cccc2c1C(=O)N(C1CCC(=O)NC1=O)C2=O)c1cc(OC)c(OC)c(OC)c1 (some centres unmarked) [dTAG-13]
[10]
  time to initiation of KRAS^G12V degradation: ≤ 1 h

## COc1cc(C(=O)N2CCC(N3CCN(C)CC3)CC2)ccc1Nc1ncc2c(n1)N(C)c1ccccc1C(=O)N2C [LRRK2-IN-1]
[1]; Homo sapiens, 168 h
  IC50: 1500 nM
[2]; Homo sapiens, 168 h
  IC50: 1340 nM
[3]; Homo sapiens, PaTu 8988t
  IC50: 1870 nM
[4]; Homo sapiens, 168 h
  IC50: > 20000 nM
[5]; Homo sapiens, PaTu 8988t
  IC50: 1150 nM
[11]
  IC50: 4.1 nM
[7]; Homo sapiens, PaTu 8902, 120 h
  IC50: > 1000 nM
[12]
  IC50: 55 nM
[8]; Homo sapiens, PaTu 8902, 120 h
  IC50: > 20000 nM
[13]
  IC50: 9.9 nM
[14]
  IC50: 400 nM
